{
  "source": "ChEMBL document CHEMBL5055637",
  "about": "“Novel C-3-(N-alkyl-aryl)-aminomethyl rifamycin SV derivatives exhibit activity against rifampicin-resistant Mycobacterium tuberculosis RpoBS522L strain and display a different binding mode at the RNAP β-subunit site compared to rifampicin” (2021)",
  "key": {"[1]": {"test_system": "Mycobacterium tuberculosis", "assay": "Antitubercular activity against wild type Mycobacterium tuberculosis HN878 assessed as bacterial growth inhibition measured after 5 days by serial dilution method", "type": "functional", "conditions": "HN878, 120 h, time 5 day", "outline": "(§1)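 Strains grown in Middlebrook 7H9 with OADC supplement and 0.05% w/v Tween 80. Compounds tested as 10-point 2-fold serial dilutions. Growth read as OD590 after 5 days in 7H9-OADC-Tw. Levenberg-Marquardt curve fitting gave MIC90, the concentration inhibiting growth by 90% relative to controls. Run in triplicate.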"}, "[2]": {"test_system": "Mycobacterium tuberculosis", "assay": "Antitubercular activity against wild type Mycobacterium tuberculosis H37Rv ATCC 25618 assessed as bacterial growth inhibition measured after 5 days by serial dilution method", "type": "functional", "conditions": "H37Rv ATCC 25618, 120 h, time 5 day", "outline": "as §1"}},
  "data": [
    {"smiles": "CO[C@H]1/C=C/O[C@@]2(C)Oc3c(C)c(O)c4c(O)c(c(CN5CCN(CCO)CC5)c(O)c4c3C2=O)NC(=O)/C(C)=C\\C=C\\[C@H](C)[C@H](O)[C@@H](C)[C@@H](O)[C@@H](C)[C@H](OC(C)=O)[C@@H]1C", "values": [
      {"measurement": "MIC90", "setting": "[1]", "result": 0.07, "unit": "µM"},
      {"measurement": "MIC90", "setting": "[2]", "result": 0.034, "unit": "µM"}
    ]},
    {"smiles": "CO[C@H]1/C=C/O[C@@]2(C)Oc3c(C)c(O)c4c(O)c(c(/C=N/N5CCN(C)CC5)c(O)c4c3C2=O)NC(=O)/C(C)=C\\C=C\\[C@H](C)[C@H](O)[C@@H](C)[C@@H](O)[C@@H](C)[C@H](OC(C)=O)[C@@H]1C", "note": "[RIFAMPIN]", "values": [
      {"measurement": "MIC90", "setting": "[1]", "result": 0.02, "unit": "µM"},
      {"measurement": "MIC90", "setting": "[2]", "result": 0.0045, "unit": "µM"}
    ]},
    {"smiles": "CO[C@H]1/C=C/O[C@@]2(C)Oc3c(C)c(O)c4c(O)c(c(CNCc5cccs5)c(O)c4c3C2=O)NC(=O)/C(C)=C\\C=C\\[C@H](C)[C@H](O)[C@@H](C)[C@@H](O)[C@@H](C)[C@H](OC(C)=O)[C@@H]1C", "values": [
      {"measurement": "MIC90", "setting": "[1]", "result": 0.2, "unit": "µM"},
      {"measurement": "MIC90", "setting": "[2]", "result": 0.082, "unit": "µM"}
    ]},
    {"smiles": "CO[C@H]1/C=C/O[C@@]2(C)Oc3c(C)c(O)c4c(O)c(c(CNCc5ccc(S(C)(=O)=O)cc5)c(O)c4c3C2=O)NC(=O)/C(C)=C\\C=C\\[C@H](C)[C@H](O)[C@@H](C)[C@@H](O)[C@@H](C)[C@H](OC(C)=O)[C@@H]1C", "values": [
      {"measurement": "MIC90", "setting": "[1]", "result": 0.096, "unit": "µM"},
      {"measurement": "MIC90", "setting": "[2]", "result": 0.039, "unit": "µM"}
    ]},
    {"smiles": "CO[C@H]1/C=C/O[C@@]2(C)Oc3c(C)c(O)c4c(O)c(c(CNCCc5c[nH]c6ccccc56)c(O)c4c3C2=O)NC(=O)/C(C)=C\\C=C\\[C@H](C)[C@H](O)[C@@H](C)[C@@H](O)[C@@H](C)[C@H](OC(C)=O)[C@@H]1C", "values": [
      {"measurement": "MIC90", "setting": "[1]", "result": 0.39, "unit": "µM"},
      {"measurement": "MIC90", "setting": "[2]", "result": 0.039, "unit": "µM"}
    ]},
    {"smiles": "CO[C@H]1/C=C/O[C@@]2(C)Oc3c(C)c(O)c4c(O)c(c(CNCc5ccco5)c(O)c4c3C2=O)NC(=O)/C(C)=C\\C=C\\[C@H](C)[C@H](O)[C@@H](C)[C@@H](O)[C@@H](C)[C@H](OC(C)=O)[C@@H]1C", "values": [
      {"measurement": "MIC90", "setting": "[1]", "result": 0.45, "unit": "µM"},
      {"measurement": "MIC90", "setting": "[2]", "result": 0.09, "unit": "µM"}
    ]},
    {"smiles": "COC(=O)c1ccc(CNCc2c3c(O)c4c(O)c(C)c5c(c4c2O)C(=O)[C@@](C)(O/C=C/[C@H](OC)[C@@H](C)[C@@H](OC(C)=O)[C@H](C)[C@H](O)[C@H](C)[C@@H](O)[C@@H](C)/C=C/C=C(/C)C(=O)N3)O5)cc1", "values": [
      {"measurement": "MIC90", "setting": "[1]", "result": 0.53, "unit": "µM"},
      {"measurement": "MIC90", "setting": "[2]", "result": 0.12, "unit": "µM"}
    ]},
    {"smiles": "CO[C@H]1/C=C/O[C@@]2(C)Oc3c(C)c(O)c4c(O)c(c(CNCc5ccncc5)c(O)c4c3C2=O)NC(=O)/C(C)=C\\C=C\\[C@H](C)[C@H](O)[C@@H](C)[C@@H](O)[C@@H](C)[C@H](OC(C)=O)[C@@H]1C", "values": [
      {"measurement": "MIC90", "setting": "[1]", "result": 0.31, "unit": "µM"},
      {"measurement": "MIC90", "setting": "[2]", "result": 0.075, "unit": "µM"}
    ]},
    {"smiles": "CO[C@H]1/C=C/O[C@@]2(C)Oc3c(C)c(O)c4c(O)c(c(CNCc5ccccc5)c(O)c4c3C2=O)NC(=O)/C(C)=C\\C=C\\[C@H](C)[C@H](O)[C@@H](C)[C@@H](O)[C@@H](C)[C@H](OC(C)=O)[C@@H]1C", "values": [
      {"measurement": "MIC90", "setting": "[2]", "result": 0.097, "unit": "µM"}
    ]},
    {"smiles": "NNC(=O)c1ccncc1", "note": "[ISONIAZID]", "values": [
      {"measurement": "MIC90", "setting": "[1]", "result": 0.29, "unit": "µM"},
      {"measurement": "MIC90", "setting": "[2]", "result": 0.28, "unit": "µM"}
    ]},
    {"smiles": "CO[C@H]1/C=C/O[C@@]2(C)Oc3c(C)c(O)c4c(O)c(c(CNCCc5ccc(O)cc5)c(O)c4c3C2=O)NC(=O)/C(C)=C\\C=C\\[C@H](C)[C@H](O)[C@@H](C)[C@@H](O)[C@@H](C)[C@H](OC(C)=O)[C@@H]1C", "values": [
      {"measurement": "MIC90", "setting": "[1]", "result": 0.22, "unit": "µM"},
      {"measurement": "MIC90", "setting": "[2]", "result": 0.066, "unit": "µM"}
    ]}
  ]
}
